Active and inactive are the calls of the source. The rule behind the calls is not given here.
Assays:
[1] = species: Cavia porcellus; experiment: Skin Phototoxicity was tested on depilated Guinea Pigs (outbred Dunkin - Hartley strain) and erythema intensity was measured; Absent; assay type: functional, organism-based
[2] = system: HL-60; experiment: Antiproliferative activity against HL-60 (human promyelocytic leukemic cells) after exposure to UV light; assay type: functional, cell-based
Outline: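 HL-60 cells grown in RPMI 1640 with 15% heat-inactivated FCS at 37 °C, 5% CO2. 10^5 cells/well were incubated 24 h, then test agent was added at various concentrations in complete medium. After 1 h in the dark, cells received a UVA dose of 0.793 J cm^-2 (lamps emitting >90% at 365 nm) and were incubated 24 h more. Viability was read by trypan blue; IC50 is the 50% reduction in cell number versus control cultures.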

[3] = system: HL-60; experiment: Antiproliferative activity against HL-60 (human promyelocytic leukemic cells) in dark condition; assay type: functional, cell-based
[4] = system: HeLa; experiment: Antiproliferative activity against HeLa (human cervix adenocarcinoma cells) after exposure to UV light; assay type: functional, cell-based
Outline: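 HeLa cells grown in F-12 with 10% heat-inactivated FCS at 37 °C, 5% CO2. 10^5 cells/well were incubated 24 h, switched to phenol-red-free DMEM, and given various agent concentrations. After 1 h they were irradiated with UVA at 0.793 J cm^-2 (365 nm lamps). Drug medium was then removed, and cells were kept 24 h in complete F-12. Trypan blue counts gave IC50 versus control.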

[5] = system: HeLa; experiment: Antiproliferative activity against HeLa (human cervix adenocarcinoma cells) in dark condition; assay type: functional, cell-based
Outline: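 Dark control on HeLa (F-12, 10% FCS, 37 °C, 5% CO2). 10^5 cells/well were seeded and, after 24 h, given phenol-red-free DMEM with various agent concentrations. No irradiation was applied, and compound was not washed out; cells were kept 24 h in complete F-12 with compound. Viability was by trypan blue; IC50 is the 50% drop in cell number relative to control cultures.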

Compound	Erythema intensity [1]	IC50 [2]	IC50 [3]	IC50 [4]	IC50 [5]
COc1c2occ(C)c2cc2c3c(c(=O)oc12)CCCC3	inactive	13 µM	> 20 µM	15.7 µM	> 20 µM
COc1c2occ(C)c2cc2c1oc(=O)c1ccccc12	inactive	11.8 µM	> 20 µM	> 20 µM	> 20 µM
Cc1coc2c(OCCCN(C)C)c3oc(=O)c4c(c3cc12)CCCC4	inactive	0.95 µM	16 µM	0.68 µM	> 20 µM
Cc1coc2c(O)c3oc(=O)c4ccccc4c3cc12	inactive	> 20 µM	> 20 µM	> 20 µM	> 20 µM
COc1c2occc2cc2ccc(=O)oc12 [METHOXSALEN]			> 20 µM		> 20 µM
Cc1coc2c(OCCCN(C)C)c3oc(=O)c4ccccc4c3cc12	inactive	0.67 µM	9.9 µM	0.64 µM	> 20 µM
Cc1coc2c(O)c3oc(=O)c4c(c3cc12)CCCC4	inactive	17 µM	> 20 µM	17.4 µM	> 20 µM

— ChEMBL document CHEMBL1145066, “Novel pyrone side tetracyclic psoralen derivatives: synthesis and photobiological evaluation” (J Med Chem, 2003)
